Data: ChEMBL document CHEMBL3112527, “Quinoline-pyrimidine hybrids: synthesis, antiplasmodial activity, SAR, and mode of action studies” (J Med Chem, 2014)
Values after ≈ are worked out from the molar mass of the structure shown. Active and inactive are the calls of the source. The rule behind the calls is not given here.

Experiments:
DNA = test: Binding affinity to calf thymus DNA at 5:1 DNA to compound ratio by spectrophotometric analysis; assay type: nucleic-acid assay; settings: Bos taurus
HeLa = test: Cytotoxicity against human HeLa cells assessed as growth inhibition by MTT assay; assay type: cell-based
[1] = tested on: Vesicular stomatitis virus; test: Antiviral activity against Vesicular stomatitis virus infected in human HeLa cells assessed as inhibition of virus-induced cytopathicity; assay type: functional, organism-based
Summary of the method: (§1)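 Confluent monolayers in 96-well plates were inoculated with 100 CCID50 of virus in the presence of varying concentrations of compound. Read-out was inhibition of virus-induced cytopathicity, compared with untreated infected cultures. Cytotoxicity was judged microscopically or by MTT viability staining.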

Plasmodium falciparum [2] = test: Antiplasmodial activity against chloroquine-sensitive asexual erythrocytic stage of Plasmodium falciparum D10 assessed as parasite growth inhibition by lactate dehydrogenase assay; assay type: functional, organism-based
Summary of the method: (§2)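 Parasite lactate dehydrogenase assay (modified Makler method). Samples held as 20 mg/mL stocks in DMSO, diluted on test day. Full dose-response: starting at 10 μg/mL, 2-fold serial dilution in complete medium over 10 concentrations down to 0.02 μg/mL. Chloroquine, artesunate and MMV390048 served as references. IC50 from nonlinear dose-response curve fitting; mean of three independent experiments.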

Feline coronavirus = test: Antiviral activity against Feline coronavirus infected in cat CRFK cells assessed as inhibition of virus-induced cytopathicity; assay type: functional, organism-based
Summary of the method: (§3)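 Confluent monolayers (HEL, Vero, HeLa or CrFK, as applicable) were inoculated with 100 CCID50 of virus, with 1 CCID50 being the dose that infects 50% of cultures. Infection ran in the presence of varying compound concentrations. Inhibition of virus-induced cytopathicity was scored against infected cultures left untreated.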

Coxsackievirus B4 [3] = test: Antiviral activity against Coxsackievirus B4 infected in African green monkey Vero cells assessed as inhibition of virus-induced cytopathicity; assay type: functional, organism-based; summary of the method: as §3
[4] = Aqueous solubility of the compound in PBS buffer at pH 7.4 after 24 hrs by HPLC analysis; assay type: physicochemical; settings: pH 7.4, 24 h
Human betaherpesvirus 5 [5] = test: Antiviral activity against Cytomegalovirus AD169 infected in HEL cells assessed as inhibition of virus-induced cytopathicity; assay type: functional, organism-based
Felid alphaherpesvirus 1 = test: Antiviral activity against Feline herpesvirus infected in cat CRFK cells assessed as inhibition of virus-induced cytopathicity; assay type: functional, organism-based; summary of the method: as §3
[6] = tested on: Respiratory syncytial virus; test: Antiviral activity against Respiratory syncytial virus infected in human HeLa cells assessed as inhibition of virus-induced cytopathicity; assay type: functional, organism-based; summary of the method: as §3
[7] = Cytotoxicity against cat CRFK cells assessed as cell viability by MTS assay; assay type: cell-based, Felis catus
Summary of the method: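 CRFK cells were exposed to varying sample concentrations. Cell viability was measured with the colorimetric formazan-based MTS assay, and the 50% cytotoxic concentration (CC50) was derived from it.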

Influenza A virus = test: Antiviral activity against influenza A virus H1N1 infected in MDCK cells assessed as inhibition of virus-induced cytopathicity; assay type: functional, organism-based; summary of the method: as §1
Vaccinia virus = test: Antiviral activity against Vaccinia virus infected in HEL cells assessed as inhibition of virus-induced cytopathicity; assay type: functional, organism-based; settings: Orthopoxvirus vaccinia; summary of the method: as §1
Human betaherpesvirus 5 [8] = test: Antiviral activity against Cytomegalovirus Davis infected in HEL cells assessed as inhibition of virus-induced cytopathicity; assay type: functional, organism-based
Human respirovirus 3 = test: Antiviral activity against parainfluenza virus 3 infected in African green monkey Vero cells assessed as inhibition of virus-induced cytopathicity; assay type: functional, organism-based; summary of the method: as §3
[9] = Solubility of the compound in octanol at pH 7.4 by HPLC analysis; assay type: physicochemical
Sindbis virus = test: Antiviral activity against Sindbis virus infected in African green monkey Vero cells assessed as inhibition of virus-induced cytopathicity; assay type: functional, organism-based
[10] = Selectivity index, ratio of CC50 for cat CRFK cells to IC50 for chloroquine-resistant asexual erythrocytic stage of Plasmodium falciparum Dd2; assay type: functional
Summary of the method: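 Ratio of CRFK CC50 (μM) to Dd2 IC50 […]. CC50 is the 50% cytotoxic concentration in feline kidney CRFK cells, measured as cell viability by colorimetric formazan-based MTS assay. Dd2 IC50 is from the parasite LDH growth-inhibition assay.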

Plasmodium falciparum [11] = test: Antiplasmodial activity against chloroquine-resistant asexual erythrocytic stage of Plasmodium falciparum Dd2 assessed as parasite growth inhibition by lactate dehydrogenase assay; assay type: functional, organism-based; summary of the method: as §2
Coxsackievirus B4 [12] = test: Antiviral activity against Coxsackievirus B4 infected in human HeLa cells assessed as inhibition of virus-induced cytopathicity; assay type: functional, organism-based; summary of the method: as §3
[13] = tested on: Vesicular stomatitis virus; test: Antiviral activity against Vesicular stomatitis virus infected in HEL cells assessed as inhibition of virus-induced cytopathicity; assay type: functional, organism-based; summary of the method: as §1
Human alphaherpesvirus 1 [14] = test: Antiviral activity against HSV-1 KOS infected in HEL cells assessed as inhibition of virus-induced cytopathicity; assay type: functional, organism-based; summary of the method: as §3
Human alphaherpesvirus 3 = test: Antiviral activity against Varicella-zoster virus infected in HEL cells assessed as inhibition of virus-induced cytopathicity; assay type: functional, organism-based
Human alphaherpesvirus 2 = test: Antiviral activity against HSV-2 G infected in HEL cells assessed as inhibition of virus-induced cytopathicity; assay type: functional, organism-based; settings: strain G; summary of the method: as §3
Influenza A virus H3N2 = test: Antiviral activity against Influenza A virus H3N2 infected in MDCK cells assessed as inhibition of virus-induced cytopathicity; assay type: functional, organism-based; summary of the method: as §1
[15] = Cytotoxicity against human HeLa cells assessed as alteration of cell morphology by microscopic analysis; assay type: cell-based; settings: read-out: MIC
Summary of the method: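 Cells (Vero, HEL, MDCK or HeLa) were exposed to a range of sample concentrations. The value reported is the concentration required to cause a microscopically detectable alteration of normal cell morphology.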

[16] = tested on: Mammalian orthoreovirus 1; test: Antiviral activity against Reovirus 1 infected in African green monkey Vero cells assessed as inhibition of virus-induced cytopathicity; assay type: functional, organism-based; summary of the method: as §3
[17] = n-octanol-PBS buffer distribution coefficient, log D of the compound at pH 7.4 after 24 hrs by HPLC analysis; assay type: physicochemical
Punta Toro virus = test: Antiviral activity against Punta Toro virus infected in African green monkey Vero cells assessed as inhibition of virus-induced cytopathicity; assay type: functional, organism-based; summary of the method: as §3
Human alphaherpesvirus 1 [18] = test: Antiviral activity against thymidine kinase-negative acyclovir-resistant HSV-1 KOS infected in HEL cells assessed as inhibition of virus-induced cytopathicity; assay type: functional, organism-based; summary of the method: as §1

## CCN(CC)CCCC(C)Nc1ccnc2cc(Cl)ccc12 (stereo not given) [CHLOROQUINE PHOSPHATE]
DNA
  Activity: Active
HeLa
  IC50: 30000 nM

## Clc1ccc2c(NCCCNc3nccc(Cl)n3)ccnc2c1
[1]
  inhibition: inactive
Plasmodium falciparum [2]
  IC50: 244 nM
Feline coronavirus
  inhibition: inactive
Coxsackievirus B4 [3]
  inhibition: inactive
[4]
  solubility: 0.4 µM (≈ 0.139 µg/mL)
Human betaherpesvirus 5 [5]
  inhibition: inactive
Felid alphaherpesvirus 1
  inhibition: inactive
[6]
  inhibition: inactive
[7]
  CC50: > 100000 nM
Influenza A virus
  inhibition: inactive
Vaccinia virus
  inhibition: inactive
Human betaherpesvirus 5 [8]
  inhibition: inactive
Human respirovirus 3
  inhibition: inactive
[9]
  solubility: 1.81 µM (≈ 0.63 µg/mL)
Sindbis virus
  inhibition: inactive
[10]
  Ratio CC50/IC50: >209
Plasmodium falciparum [11]
  IC50: 478 nM
Coxsackievirus B4 [12]
  inhibition: inactive
[13]
  inhibition: inactive
Human alphaherpesvirus 1 [14]
  inhibition: inactive
Human alphaherpesvirus 3
  inhibition: inactive
Human alphaherpesvirus 2
  inhibition: inactive
Influenza A virus H3N2
  inhibition: inactive
[15]
  MCC: > 100 µM
[16]
  inhibition: inactive
[17]
  logD at 24 h: 0.657
Punta Toro virus
  inhibition: inactive
Human alphaherpesvirus 1 [18]
  inhibition: inactive
